The subject of one test is leukemia Jurkat-T. The test can be described thus: MTT toxicity assay, Jurkat. Type of test: cell-based, human. The note with it: read-out: IC50 Jurkat, 24 h incubation, mean ± SD (n = 4). In a few lines: (§1)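 Cells were seeded at 5 × 10^4/well for Jurkat or 10^4/well for adherent lines, which attached 24 h. Test compound was added at several concentrations in triplicate for 24 h at 37 °C, 5% CO2, and read by modified MTT reduction.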
On the technique in general: Tetrazolium assays rely on reduction of a dye to a coloured formazan, in cell work by metabolically active cells.

Another test has as its system lung A549. The test can be described thus: MTT toxicity assay, A549. Type of test: cell-based, human. The note with it: read-out: IC50 A549, 24 h incubation, mean ± SD (n = 4). Summed up:
(§2)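 Adherent cells (10^4/well) attached for 24 h, then test compound was added at several concentrations in triplicate for 24 h at 37 °C, 5% CO2. Proliferation was read by a modified MTT-reduction method.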

The next test concerns prostate DU-145. As to the kind of experiment: MTT toxicity assay, DU-145. Type of test: cell-based, human. The following applies: read-out: IC50 DU-145, 24 h incubation, mean ± SD (n = 4). Summed up: as §1
Another test deals with pancreas MiaPaca2. As to the kind of experiment: MTT toxicity assay, MiaPaca2. In kind it is cell-based, human. The note with it: read-out: IC50 MiaPaca2, 24 h incubation, mean ± SD (n = 4). Summed up:
as §1

The subject of test [1] is triple negative breast MDA-MB-231. As to the kind of experiment: MTT toxicity assay, MDA-MB-231. Type of test: cell-based, human. The note with it: read-out: IC50 MDA-MB-231, 24 h incubation, mean ± SD (n = 4).
Test [2] has as its system nontumorigenic human embryonic kidney cells HEK293T. As to the kind of experiment: MTT toxicity assay, HEK-293T. The note with it: read-out: IC50 HEK-293T, 24 h incubation, mean ± SD (n = 4). Type of test: cell-based. Summed up:
as §2

The subject of test [3] is human renal proximal tubular cells (RPTC). As to the kind of experiment: XTT assay for RPTC cells. The following applies: read-out: IC50 RPTC; XTT assay 24 h. Type of test: cell-based. Summed up: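 Primary human renal proximal tubular cells were grown in RenaLife medium (0.5% FBS, growth factors) at 37 °C, 5% CO2. They were seeded at 5 × 10^3/well and grown 24 h. Test compound from fresh aqueous stock was given at 0.1–200 μM final for 24 h. XTT absorbance was read at 450 nm and survival calculated against untreated cells. IC50 is mean ± SE of at least two experiments in triplicate.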

In the next test the test system is plasmid (pBR322) DNA. The test can be described thus: Electrophoresis mobility shift assay. The note with it: 37 °C, 20 h, Tris/HCl buffer, up to drug/DNA ratio 2.0. Type of test: binding. In a few lines: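 pBR322 DNA (20 μg/mL) in 5 mM Tris/HCl, 50 mM NaClO4, pH 7.39 was incubated with test compound at 0.25–2.0 metal complex:DNA bp. Incubation was 37 °C, 20 h, in the dark, with free DNA and cisplatin-DNA controls. Samples ran on 1% agarose in TAE for 1.5 h at 80 V and were stained 30 min with GelRed.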

The results in this text go back to paper PMC4266334 (Journal of Medicinal Chemistry, 2014).

One may read the IC50 as the concentration at which inhibition is half-maximal.

SMILES strings stand for the structures.

Take `N.N.[Cl][Pt][Cl]` [cisplatin]: the IC50 with leukemia Jurkat-T amounted to 10.8 ± 1.2 µM; in the test on lung A549, 114 ± 9.1 µM; in the test on prostate DU-145, 112 ± 33 µM; with pancreas MiaPaca2, 76.5 ± 7.4 µM; in test [1], 131 ± 18 µM; in test [2] it was 69 ± 6.7 µM. Besides, the concentration for half-maximal inhibition (IC50) in test [3] was found to be 46.4 ± 2.46 µM. In addition, the “effect on electrophoretic mobility of plasmid pBR322” value in the test with plasmid (pBR322) DNA was “both increase and decrease the mobility of the OC and the CCC forms”.
